Source: article PMC13322713 (Molecular imaging and biology, 2025)
Where “and” joins values, the source holds several entries; their conditions need not be identical. Equal values may be shown once.

Experiments:
[1] = test system: DX3puro (αvβ6 −) cells; test: Cell binding and internalization, DX3puro cells; assay type: cell-based; conditions: 1 h, 3.75 × 10^6 cells/experiment, mean ± SD, n = 4
In short: (§1)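 Cells cultured at 37 °C, 5% CO2 with 10% FBS and 1% PSG: puromycin-containing DMEM for the DX3 pair, RPMI for BxPC-3. Integrin expression was checked by flow cytometry beforehand. The radiotracer was incubated 1 h with 3.75 × 10^6 cells per experiment in PBS containing calcium and magnesium, with non-fat dry milk blocking. Internalization was at 37 °C. Bound and internalized fractions are expressed as % of total radioactivity, quadruplicate, mean ± SD.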

[2] = test system: pancreatic BxPC-3 (αvβ6 +) cells; test: Cell binding and internalization, BxPC-3 cells; assay type: cell-based
In short: as §1

[3] = test system: BxPC-3 tumor-bearing mice; test: Biodistribution in BxPC-3 tumor-bearing mice; assay type: in vivo
In short: (§2)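 Female athymic nude mice, inoculated subcutaneously with 5 × 10^6 BxPC-3 cells in RPMI/Matrigel (1/1 v/v), used at ~0.5 cm tumor diameter (approx. 3 weeks). Isoflurane-anesthetized mice received the tail-vein radiotracer in PBS at 2.2–3.3 MBq, with mass held at 0.175 nmol by adding nonmetallated compound. Tissues collected 1, 2 and 4 h p.i. (n = 4 per time point), rinsed, γ-counted, and expressed as decay-corrected %ID/g, mean ± SD.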

[4] = Biodistribution in BxPC-3 tumor-bearing mice; assay type: in vivo; conditions: female, athymic nude, mouse, iv, 0.175 nmol per injection, total radioactivity
In short: as §2

[5] = Lipophilicity logD7.4, octanol/PBS partitioning; assay type: physicochemical; conditions: pH 7.4
[6] = test system: DX3puroβ6 (αvβ6 +) cells; test: Cell binding and internalization, DX3puroβ6 cells; assay type: cell-based
In short: as §1

[7] = biological target: integrin αvβ6 (Homo sapiens, UniProt P06756+P18564); test: Competitive binding ELISA against Bt-LAP; conditions: ratio of ELISA IC50s
In short: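 Competitive ELISAs used biotinylated LAP as ligand for integrin αvβ6 and biotinylated vitronectin for αvβ3. IC50s came from a sigmoidal fit of binding over a peptide concentration range. The ratio is αvβ3 IC50 divided by αvβ6 IC50.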

[8] = Whole-body radioactivity / excretion during PET/CT study; set-up: species or system mice; conditions: female, athymic nude, mouse, in vivo, iv, 0.175 nmol per injection, total radioactivity

integrin αvβ6, sequence (P06756 31-1048): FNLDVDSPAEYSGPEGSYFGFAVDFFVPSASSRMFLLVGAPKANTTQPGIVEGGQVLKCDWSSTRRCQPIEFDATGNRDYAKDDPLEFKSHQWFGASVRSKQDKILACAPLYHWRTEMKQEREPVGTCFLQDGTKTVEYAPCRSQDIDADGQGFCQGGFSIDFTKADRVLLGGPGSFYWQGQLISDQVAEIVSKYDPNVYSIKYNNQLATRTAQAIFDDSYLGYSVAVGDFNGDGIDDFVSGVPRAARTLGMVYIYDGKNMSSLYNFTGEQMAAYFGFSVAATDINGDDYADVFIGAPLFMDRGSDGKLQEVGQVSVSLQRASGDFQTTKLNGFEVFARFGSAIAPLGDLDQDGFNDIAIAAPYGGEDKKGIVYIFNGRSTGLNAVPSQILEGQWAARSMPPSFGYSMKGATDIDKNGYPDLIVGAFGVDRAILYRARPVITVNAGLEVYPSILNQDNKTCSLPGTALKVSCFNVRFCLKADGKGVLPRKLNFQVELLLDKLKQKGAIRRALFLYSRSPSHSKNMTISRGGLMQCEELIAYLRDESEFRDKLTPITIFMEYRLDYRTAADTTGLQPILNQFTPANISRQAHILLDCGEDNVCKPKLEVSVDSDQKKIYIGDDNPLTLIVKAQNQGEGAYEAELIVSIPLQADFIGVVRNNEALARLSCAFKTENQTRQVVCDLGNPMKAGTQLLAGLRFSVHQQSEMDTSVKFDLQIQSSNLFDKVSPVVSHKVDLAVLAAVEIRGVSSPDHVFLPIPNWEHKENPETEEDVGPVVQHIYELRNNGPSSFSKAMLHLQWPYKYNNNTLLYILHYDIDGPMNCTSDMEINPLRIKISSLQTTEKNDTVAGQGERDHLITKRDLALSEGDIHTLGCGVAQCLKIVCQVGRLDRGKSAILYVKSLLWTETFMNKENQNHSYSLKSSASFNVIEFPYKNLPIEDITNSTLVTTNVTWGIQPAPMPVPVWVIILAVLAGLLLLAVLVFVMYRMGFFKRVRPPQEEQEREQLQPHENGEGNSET
integrin αvβ6, sequence (P18564 22-788): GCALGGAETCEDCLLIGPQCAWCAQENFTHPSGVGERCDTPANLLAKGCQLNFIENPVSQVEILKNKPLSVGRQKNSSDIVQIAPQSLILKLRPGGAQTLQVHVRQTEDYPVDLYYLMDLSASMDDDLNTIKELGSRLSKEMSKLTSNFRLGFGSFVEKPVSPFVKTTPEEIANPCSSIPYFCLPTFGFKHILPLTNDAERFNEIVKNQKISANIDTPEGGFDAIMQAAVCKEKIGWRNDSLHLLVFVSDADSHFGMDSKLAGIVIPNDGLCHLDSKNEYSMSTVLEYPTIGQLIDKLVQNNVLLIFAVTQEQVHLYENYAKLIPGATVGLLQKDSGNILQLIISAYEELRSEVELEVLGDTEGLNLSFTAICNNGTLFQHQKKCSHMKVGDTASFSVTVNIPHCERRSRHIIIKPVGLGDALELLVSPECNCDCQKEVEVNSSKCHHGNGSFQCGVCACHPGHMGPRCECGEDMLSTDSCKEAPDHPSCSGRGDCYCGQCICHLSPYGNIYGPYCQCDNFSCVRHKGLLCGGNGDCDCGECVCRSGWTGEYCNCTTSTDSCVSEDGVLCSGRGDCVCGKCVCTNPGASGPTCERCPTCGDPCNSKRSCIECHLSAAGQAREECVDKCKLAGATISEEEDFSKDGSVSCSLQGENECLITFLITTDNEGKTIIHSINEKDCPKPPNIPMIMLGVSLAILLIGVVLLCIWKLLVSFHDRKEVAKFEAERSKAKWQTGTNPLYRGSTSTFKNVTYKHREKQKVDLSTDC

Question: Which results are given for `CC(C)C[C@H](NC(=O)[C@H](CC(=O)O)NC(=O)CNC(=O)[C@H](CCCNC(=N)N)NC(=O)[C@H](CC(C)C)NC(=O)[C@H](CC(N)=O)NC(=O)[C@@H]1CCCN1C(=O)[C@@H](NC(=O)CNC(=O)[C@H](CC(N)=O)NC(=O)CNC(=O)CCOCCOCCOCCOCCOCCOCCOCCOCCOCCOCCOCCOCCOCCOCCOCCOCCOCCOCCOCCOCCOCCOCCOCCOCCOCCOCCOCCOCCNC(=O)CN1CCN(CC(=O)O)CCN(CC(=O)O)CC1)C(C)C)C(=O)N[C@@H](CCC(N)=O)C(=O)N[C@H](C(=O)N[C@@H](CC(C)C)C(=O)NCC(=O)N[C@@H](CCC(N)=O)C(=O)N[C@@H](CCCNC(=N)N)C(=O)N[C@H](C(=O)NCC(=O)N[C@@H](CCCNC(=N)N)C(=O)N[C@H](C(=O)NCCOCCOCCOCCOCCOCCOCCOCCOCCOCCOCCOCCOCCOCCOCCOCCOCCOCCOCCOCCOCCOCCOCCOCCOCCOCCOCCOCCOCCC(N)=O)[C@@H](C)O)C(C)C)C(C)C` [[^18F]AlF NOTA-5G]?
Answer: Cell binding, % of total radioactivity bound [1]: 2% and 2.0 ± 0.2%; Radioactivity internalized ([2]; BxPC-3, 1 h at 37 °C, abstract: of bound activity): ≥ 50%; Cell binding, % of total radioactivity bound ([2]; BxPC-3 αvβ6(+), 1 h, 3.75 × 10^6 cells/experiment, mean ± SD, n = 4): 29.1 ± 3.7%; Tumor/blood ratio ([3]; 2 h p.i.): greater than 15/1; Tumor/liver ratio ([3]; 2 h p.i.): greater than 15/1; Tumor/pancreas ratio ([3]; 2 h p.i.): greater than 15/1; Tumor/blood ratio ([3]; 4 h p.i.): 162/1; Tumor/liver ratio ([3]; 4 h p.i.): 24/1; Tumor/muscle ratio ([3]; 4 h p.i.): 6/1; Tumor/pancreas ratio ([3]; 4 h p.i.): 18/1; Radioactivity levels in tissues aside from kidneys and GI tract, including bone ([3]; all time points (1, 2, 4 h p.i.)): ≤ 1.6 % ID/g; tissue uptake at 1 h ([4]; BxPC-3 tumor): 2.3 ± 0.4 %ID/g; tissue uptake at 4 h ([4]; BxPC-3 tumor): 1.8 ± 0.6 %ID/g; tissue uptake at 1 h ([4]; blood): 0.16 ± 0.03 %ID/g; tissue uptake at 4 h ([4]; blood): 0.01 ± 0.01 %ID/g; excreta dose per gram or mL at 1 h ([4]; feces): 0.7 ± 0.1 %ID/g; excreta dose per gram or mL at 4 h ([4]; feces): 5 ± 2.1 %ID/g; tissue uptake at 1 h ([4]; kidneys): 18.6 ± 6.4 %ID/g; tissue uptake at 4 h ([4]; kidneys): 12.5 ± 1.8 %ID/g; logD [5]: -2.34 ± 0.08; Ratio of cell binding DX3puroβ6 vs DX3puro ([6]; 1 h): 33/1; Ratio of internalization DX3puroβ6 vs DX3puro ([6]; 1 h at 37 °C): 96/1; Radioactivity internalized ([6]; DX3puroβ6, 1 h at 37 °C, abstract: of bound activity): ≥ 50%; Cell binding, % of total radioactivity bound ([6]; DX3puroβ6 αvβ6(+), 1 h, 3.75 × 10^6 cells/experiment, mean ± SD, n = 4): 66% and 66.2 ± 0.8%; IC50-ratio (αvβ3 vs αvβ6) [7]: > 7700/1; dose excreted at 4 h [8]: 80%
